SENP1 FRET inh: SENP1 (human) catalytic domain inhibition; recombinant SENP1 catalytic domain, CyPet-SUMO1-YPet FRET cleavage; AID 624204; inhibition, % at 10 µM; hit rate 0.21% among 360,000;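 active = inhibition at least 30% at 10 µM, raw YFP signal under a set limit, fluorescence ratio 0.5 to 1.5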;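 also: 0% = enzyme with DMSO and 100% = no enzyme wells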
Target sequence (Q9P0U3 419-644 limits assumed): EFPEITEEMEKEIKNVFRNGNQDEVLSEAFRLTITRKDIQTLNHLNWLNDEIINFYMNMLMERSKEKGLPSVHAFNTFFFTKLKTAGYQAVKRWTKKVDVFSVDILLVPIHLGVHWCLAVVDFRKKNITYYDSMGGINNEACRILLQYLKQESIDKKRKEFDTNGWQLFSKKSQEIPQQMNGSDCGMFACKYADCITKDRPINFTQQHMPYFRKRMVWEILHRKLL
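Assay system: hSENP1 catalytic domain, recombinant. Amount: SENP1 enzyme, 20 pM final. Schedule: 50 min reaction, RT, dark. Technique: FRET, CFP and YFP emission. Control set: no-enzyme wells low, DMSO-plus-enzyme wells high control.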
SENP8 block-1: blocks human SENP8 cleavage of Nedd8 substrate; Q96LD8; recombinant SENP8, Nedd8 substrate fluorescence; hit rate 0.64% among 360,000; inhibition, % at 20 µM; in the data active = inhibition mostly above about 40%, no sharp cut-off; inactive = mostly below about 27%
Target sequence (Q96LD8 whole entry, looked up): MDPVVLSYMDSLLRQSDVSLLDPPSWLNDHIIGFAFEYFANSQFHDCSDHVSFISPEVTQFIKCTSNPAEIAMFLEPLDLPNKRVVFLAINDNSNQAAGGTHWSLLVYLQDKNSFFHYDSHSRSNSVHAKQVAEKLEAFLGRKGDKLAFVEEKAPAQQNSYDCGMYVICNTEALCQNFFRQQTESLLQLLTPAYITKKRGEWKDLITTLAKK
SENP7 block: inhibitors of human SENP7 protease; hit rate 1.5% among 330,000; Q9BQF6; inhibition, % at 5 µM; recombinant SENP7, Z-RLRGG-aminoluciferin luminescence, 40 min; AID 434973;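 active = inhibition above about 50% at the single test dose, limit read from the data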;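 also: plate controls were DMSO with enzyme for no effect and no enzyme buffer wells for full effect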
CendR NRP1 mod: alters CendR peptide binding to human NRP-1 | hit rate 0.85% among 360,000 | inhibition, % at 25 µM | O14786 | FAM-RPARPAR peptide binding to NRP-1, fluorescence polarization;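 active = inhibition or corrected inhibition above about 18%, plus a signal ratio from 0.5 to 1.5, limit read from the data, passing the limit was not always enough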
SENP8 block-2: SENP8 protease inhibition; purified SENP8, Z-RLRGG-aminoluciferin cleavage, luminescence; inhibition, % at 10 µM; AID 2540; Q96LD8; hit rate 1.2% among 330,000; in the data active = inhibition above about 50%
SENP6 inh: blocks the human protease SENP6. Q9GZR1. Recombinant SENP6 catalytic domain, aminoluciferin luminescence. inhibition, % at 10 µM. hit rate 1.8% among 330,000;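 active = inhibition above about 50% at the single tested dose, limit read from the data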;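 also: plate controls were DMSO wells with enzyme for no effect and DMSO wells lacking enzyme for full effect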
SENP8 confirm: human SENP8 inhibition, confirmed | hit rate 40% among 6,200 | shares compounds with SENP7 block | inhibition, % at 12.5 µM | Recombinant SENP8, Z-RLRGG-aminoluciferin luminescence, 60 min;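 active = mean inhibition across replicates above about 50%, limit read from the data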
SENP6 conf: human SENP6 inhibition, confirmed | hit rate 58% among 6,200 | inhibition, % at 12.5 µM | AID 488915 | shares compounds with SENP7 block | recombinant SENP6, Z-RLRGG-aminoluciferin luminescence
SENP7 confirm: confirmation of human SENP7 protease inhibitors; recombinant SENP7, Z-RLRGG-aminoluciferin luminescence, 40 min; shares compounds with SENP7 block; hit rate 69% among 6,200; inhibition, % at 12.5 µM; AID 488917
Casp3 select: inhibits human caspase-3 in SENP selectivity test; shares compounds with SENP7 block; purified caspase-3, Z-DEVD-aminoluciferin luminescence, 60 min; inhibition, % at 12.5 µM; hit rate 60% among 6,200;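 active = mean inhibition above about 50%, limit read from the data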;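 also: plate controls were enzyme with DMSO for no effect and wells without caspase-3 for full effect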
Target sequence (P42574 28-227 limits assumed): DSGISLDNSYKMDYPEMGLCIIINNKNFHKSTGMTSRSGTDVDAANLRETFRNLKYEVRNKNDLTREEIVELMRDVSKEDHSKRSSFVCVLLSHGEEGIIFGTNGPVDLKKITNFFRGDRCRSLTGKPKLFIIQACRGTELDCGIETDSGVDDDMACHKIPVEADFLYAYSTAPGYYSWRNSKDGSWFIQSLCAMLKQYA
SENP luc ctr: counter-screen for SENP inhibitors: luminescence interference. shares compounds with SENP7 block. Pre-incubated SENP8/Z-RLRGG-aminoluciferin, luciferase luminescence interference. inhibition, % at 12.5 µM. hit rate 39% among 6,200;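 active = mean inhibition above about 50% when retested at one dose, limit read from the data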;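 also: plate controls were DMSO wells with completed reaction for no effect and substrate without enzyme for full effect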
Starred values were filed as active, the others as inactive. Most compounds without a hit are left out; they make up all but 3.3% or so of the library.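 The calls were made as follows, unless noted: active = mean inhibition above about 50% in the one-dose retest (limit read from the data); inactive = the rest.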

How did O=C(O)c1ccc(-c2noc(-c3ccccc3C(F)(F)F)n2)cc1 do in these assays?
SENP1 FRET inh: 0; SENP8 block-1: 18; SENP7 block: 4; CendR NRP1 mod: -18; SENP8 block-2: 67*; SENP6 inh: 82*; SENP8 confirm: 5; SENP6 conf: 29; SENP7 confirm: 43; Casp3 select: 38; SENP luc ctr: 46

What do the screens show for `COc1ccc(/C=N/N2CCN(c3ccccc3OC)CC2)cc1Br`?
SENP1 FRET inh: -1; SENP8 block-1: 20; SENP7 block: 12; CendR NRP1 mod: 8; SENP8 block-2: 32; SENP6 inh: 59*; SENP8 confirm: 39; SENP6 conf: 42; SENP7 confirm: 76*; Casp3 select: 19; SENP luc ctr: 8

What do the screens show for `Fc1ccc(-c2nnc(-c3ccc(Cl)cc3Cl)o2)cc1`?
SENP1 FRET inh: 2; SENP8 block-1: 7; SENP7 block: 92*; CendR NRP1 mod: -10; SENP8 block-2: 72*; SENP6 inh: 74*; SENP8 confirm: 60*; SENP6 conf: 65*; SENP7 confirm: 86*; Casp3 select: 79*; SENP luc ctr: 14

Results for CCCNC(=O)Nc1ccc2c(c1)OC[C@H](C)N(C(=O)C1CCCCC1)C[C@@H](C)[C@H](OC)CN(C)C2=O ?
SENP1 FRET inh: 3; SENP8 block-1: 16; CendR NRP1 mod: 8

What do the screens show for `O=[N+]([O-])c1ccc2nc(-c3ccncc3)[nH]c2c1`?
SENP1 FRET inh: -1; SENP8 block-1: 20; SENP7 block: 51*; CendR NRP1 mod: -2; SENP8 block-2: 64*; SENP6 inh: 78*; SENP8 confirm: 39; SENP6 conf: 60*; SENP7 confirm: 88*; Casp3 select: 86*; SENP luc ctr: 74*

What do the screens show for `Cc1ccc(Nc2nc3ccccc3o2)cc1F`?
SENP1 FRET inh: 0; SENP8 block-1: 16; SENP7 block: 87*; CendR NRP1 mod: -5; SENP8 block-2: 78*; SENP6 inh: 88*; SENP8 confirm: 57*; SENP6 conf: 81*; SENP7 confirm: 98*; Casp3 select: 75*; SENP luc ctr: 48

Results for CC1Cc2ccccc2N1C(=O)/C=C/c1cccc(F)c1 (configuration not stated) ?
SENP1 FRET inh: 2; SENP8 block-1: 20; SENP7 block: 55*; CendR NRP1 mod: -2; SENP8 block-2: 51*; SENP6 inh: 28; SENP8 confirm: 1; SENP6 conf: 74*; SENP7 confirm: 90*; Casp3 select: 61*; SENP luc ctr: 55*

How did Fc1cccc(/C=N/Nc2nc3ccccc3[nH]2)c1 do in these assays?
SENP7 block: 6; SENP8 block-2: -14; SENP6 inh: -12

How did Cc1cc(C(=O)COC(=O)c2ccccc2O)c(C)n1CC1CCCO1 (configuration not stated) do in these assays?
SENP1 FRET inh: 1; SENP8 block-1: -21; SENP7 block: 97*; CendR NRP1 mod: 20; SENP8 block-2: 95*; SENP6 inh: 97*; SENP8 confirm: 98*; SENP6 conf: 99*; SENP7 confirm: 102*; Casp3 select: 88*; SENP luc ctr: 56*

Results for CCOC(=O)C(C)On1c(-c2ccc(Cl)cc2)nc2ccc([N+](=O)[O-])cc21 (configuration not stated) ?
SENP1 FRET inh: 0; SENP8 block-1: -48; SENP7 block: 50; CendR NRP1 mod: -12; SENP8 block-2: 65*; SENP6 inh: 70*; SENP8 confirm: 0; SENP6 conf: -5; SENP7 confirm: 29; Casp3 select: 6; SENP luc ctr: 25

How did CC(=O)c1cccc(NC(=O)C(=O)Nc2cccc3ccccc23)c1 do in these assays?
SENP1 FRET inh: 0; SENP8 block-1: 7; SENP7 block: 35; CendR NRP1 mod: 8; SENP8 block-2: -2; SENP6 inh: 2

What do the screens show for `CCCCc1c(-c2cccc(Br)c2)ncn1CCc1ccccc1OC`?
SENP1 FRET inh: 0; SENP8 block-1: 11; CendR NRP1 mod: -6

What do the screens show for `Cc1c(NC(=O)c2cc(C(C)C)on2)c(=O)n(-c2ccccc2)n1C`?
SENP1 FRET inh: 1; SENP8 block-1: 7; SENP7 block: 4; CendR NRP1 mod: 11; SENP8 block-2: -3; SENP6 inh: -10

Results for O=C(Nc1cccnc1)c1cc2c(ccc3ccccc32)o1 ?
SENP1 FRET inh: 4; SENP8 block-1: -18; SENP7 block: 82*; CendR NRP1 mod: -12; SENP8 block-2: 61*; SENP6 inh: 67*; SENP8 confirm: 11; SENP6 conf: 56*; SENP7 confirm: 56*; Casp3 select: 62*; SENP luc ctr: 6

What do the screens show for `Oc1c(Br)cc(Br)cc1C=Nc1cccnc1`?
SENP1 FRET inh: -27; SENP8 block-1: -10; SENP7 block: 16; CendR NRP1 mod: -20; SENP8 block-2: 24; SENP6 inh: 55*; SENP8 confirm: 13; SENP6 conf: 42; SENP7 confirm: 26; Casp3 select: 12; SENP luc ctr: 5

What do the screens show for `CCC(=O)CN(Cc1cc(OC)ccc1OC)S(=O)(=O)c1ccccc1Br`?
SENP1 FRET inh: 0; SENP8 block-1: 2; SENP7 block: -7; CendR NRP1 mod: 11

Results for CCCCOc1ccc(-c2cc(C(=O)NNC(=S)NCC)c3ccccc3n2)cc1 ?
SENP1 FRET inh: 3; SENP8 block-1: -269; SENP7 block: 93*; CendR NRP1 mod: 3; SENP8 block-2: 94*; SENP6 inh: 101*; SENP8 confirm: 98*; SENP6 conf: 99*; SENP7 confirm: 103*; Casp3 select: 98*; SENP luc ctr: 65*

What do the screens show for `COc1ccc([C@H]2CN(c3ccc(OC)cc3)C(=O)[C@@H]2CC(=O)Nc2ccc(Br)cc2)cc1`?
SENP1 FRET inh: 1; SENP8 block-1: -10; CendR NRP1 mod: -4

Results for COc1ccc(-n2c3nc4ccccc4nc3c3c(=N)oc(C)nc32)cc1 ?
SENP1 FRET inh: -27; SENP8 block-1: -285; SENP7 block: 75*; CendR NRP1 mod: -7; SENP8 block-2: 63*; SENP6 inh: 90*; SENP8 confirm: 4; SENP6 conf: 40; SENP7 confirm: 19; Casp3 select: -2; SENP luc ctr: -4
